Tn6 DDE FP: disrupts Tn6 cyclic peptide binding to fibrin D-Dimer-E complex; P02675; Fibrin DD(E) TRITC-Tn6 fluorescence polarization displacement; inhibition, % at 8.3 µM; 370,000 tested, 0.21% active; AID 720509;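 active = inhibition above a per-campaign cutoff: mean of compounds within control limits plus 3 SD, cut at about 15% in these data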
Tn7 DDE FP: inhibitors of Tn7 peptide binding to human fibrin DD(E). P02675. FP displacement of FITC-Tn7 peptide from fibrin DD(E); 0% = median of compound wells per plate. inhibition, % at 8.3 µM. 370,000 tested, 0.13% active. AID 720508;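 active = inhibition above the mean of compounds falling within the control limits plus 3 SD of them, cut at about 14% in these data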
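Test system: human clot-derived fibrin DD(E) complex / Quantity: 2 µM final DD(E) protein / Incubation: 10 min plus 3 h, room temperature / Measured by: fluorescence polarization / Benchmarks: high control of 10 µM Aha-Tn7 peptide / Replicates: singlicate testing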
ASAP1 GAP inh: ASAP1 ArfGAP inhibition | Q9ULH1 | ASAP1-stimulated ARF1 GTP hydrolysis, GDP FP detection | inhibition, % at 16.5 µM | 360,000 tested, 0.19% active; in the data active = inhibition above about 25%
Target sequence (Q9ULH1 325-724 limits assumed): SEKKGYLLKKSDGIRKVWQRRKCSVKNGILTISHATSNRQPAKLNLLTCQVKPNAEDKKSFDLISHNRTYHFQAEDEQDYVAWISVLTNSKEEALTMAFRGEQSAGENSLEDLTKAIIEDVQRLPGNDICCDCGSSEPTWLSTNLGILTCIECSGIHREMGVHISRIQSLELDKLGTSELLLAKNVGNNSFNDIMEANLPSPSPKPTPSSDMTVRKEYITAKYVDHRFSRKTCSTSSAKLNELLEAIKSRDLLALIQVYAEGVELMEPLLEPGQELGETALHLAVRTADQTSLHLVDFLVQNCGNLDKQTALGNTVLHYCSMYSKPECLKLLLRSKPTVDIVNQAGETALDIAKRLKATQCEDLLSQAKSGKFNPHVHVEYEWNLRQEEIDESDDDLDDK
ARFGAP1 inh: rat ARFGAP1 inhibition; Arfgap1-stimulated ARF1 GTP hydrolysis, GDP FP detection; 360,000 tested, 0.26% active; inhibition, % at 16.5 µM; Q62848;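 active = inhibition above a per-plate limit, mean inhibition of low control wells plus 3 SD, cut at about 25% in these data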
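Replicates: Single well per compound | Assay system: Truncated rat Arfgap1 GAP domain | Control set: No-Arfgap1 wells (100%) versus DMSO full-reaction wells (0%) | Times: Enzyme reaction 120 min at 25 °C after 20 min preincubation | Reagent: Human ARF1(Δ1-17)-GTP substrate | Measured by: Tracer-displacement fluorescence polarization with EDTA stop, 620/688 nm | Measure: Percent inhibition of Arfgap1-stimulated GTP hydrolysis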
DDE Tn6 FP ctr: counter-screen for inhibitors of Tn6 peptide binding to fibrin DD(E); inhibition, % at 8.3 µM; AID 720621; 680 tested, 2% active; shares compounds with Tn6 DDE FP; TRITC-Tn6 fluorescence polarization displacement; 0% = median of compound wells, not DMSO;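 active = inhibition above the mean of test compounds lying between the control limits plus 3 SD of those, cut at about 14% in these data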
Tn6 DDE conf: confirmation of inhibitors of Tn6 binding to human fibrin DD(E) | shares compounds with Tn6 DDE FP | FP displacement of TRITC-Tn6 peptide from DD(E); 0% = per-plate median of test wells | inhibition, % at 8.3 µM | 680 tested, 10% active | AID 720631;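 active = inhibition above the mean of compounds lying within the control limits plus 3 SD, cut at about 16% in these data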
A number is an active result; - = inactive; . = no result shown. This is a sample that favours compounds with a hit; in the whole collection about 0.74% have one here.

SMILES	Tn6 DDE FP	Tn7 DDE FP	ASAP1 GAP inh	ARFGAP1 inh	DDE Tn6 FP ctr	Tn6 DDE conf
COc1ccc(-c2nnc3sc(-c4ccco4)nn23)cc1OC	15	-	-	-	-	-
CC(NC(=O)N1CCOCC1)c1ccccc1 (centres undefined)	-	-	-	-	.	.
CCOc1ccc(Nc2ccc(N)c(S(=O)(=O)O)c2)cc1	22	-	-	-	-	-
Cc1cc(C)c2ccc(N)nc2c1O	29	-	-	-	-	-
Cc1ccc(NC(=O)/C=C/c2ccc([N+](=O)[O-])s2)cc1	18	-	-	-	-	-
Cc1cccc(NC(=S)N2CCN(S(C)(=O)=O)CC2)c1	-	-	-	-	.	.
O=Cc1cc([B-](F)(F)F)cs1	-	-	-	-	.	.
O=C(N[C@H](Cc1ccccc1)C(=O)NCc1ccc(OC(F)(F)F)cc1)[C@H]1O[C@@H](n2ccc(=O)[nH]c2=O)[C@H](O)[C@@H]1O	-	-	-	-	.	.
COc1ccc(CC(=O)NCc2ccc3c(c2)cc(C)n3C)cc1	-	-	-	-	.	.
CCN(Cc1nc2cc(Cl)ccc2c(=O)[nH]1)C(=O)c1cc(C2CC2)nn1-c1ccccc1	16	-	-	-	-	-
Cc1ccc(C(=O)NCC(=O)OC(C)C(=O)NC2CCCc3ccccc32)cc1 (centres undefined)	16	-	-	-	-	-
COn1c(SC(C)C)nc2ccccc2c1=O	-	-	-	-	.	.
CC12CCC(C(=O)NCC3CCCO3)(OC1=O)C2(C)C (centres undefined)	16	-	-	-	-	-
COc1cccc(NC(=O)c2cc3ccccc3cc2OC)c1	15	-	-	-	-	-
COc1ccc(/C=N/Nc2cc(N3CCOCC3)ncn2)c(OC)c1	-	-	-	-	.	.
O=C(O)Cn1cc(/C=C2/SC(=O)N(CC(=O)N3CCCCCC3)C2=O)c2ccccc21	15	-	-	-	-	-
CC(=O)N(C)c1ccc(NC(=O)Nc2ccccc2C)cc1	-	-	-	-	.	.
CC(C)C[C@H]1COc2cc(Br)ccc2S(=O)(=O)N1Cc1cn(CCC2OCCO2)nn1	-	-	.	.	.	.
COc1ccc(S[C@]2(C(=O)N3CCN(c4ncccn4)CC3)CC(=O)N(C(=O)CCc3ccccc3)[C@@H]2c2ccc(OC)cc2)cc1	-	-	.	.	.	.
CC(C)(C)S(=O)N1C[C@@H]2CC(=O)C(CCO)=C2[C@H]1CCO (some centres undefined)	-	-	-	-	.	.
c1ccc(Cn2cc(CCOCc3ccccn3)c3ccccc32)cc1	-	-	-	-	.	.
CN(Cc1cn(Cc2cccc(Cl)c2)nn1)C1CN(Cc2cn(Cc3cccc(Cl)c3)nn2)S(=O)(=O)C1 (centres undefined)	16	-	-	-	-	-
CC(C)NC(=O)c1onc(CSc2nc3ccccc3[nH]2)c1C(=O)NC(C)C	15	-	-	-	-	-
CC[C@]12c3[nH]c4ccc(Cl)cc4c3CCN1C(=O)[C@@H](CC(=O)NC(C)(C)C)C[C@@H]2C(=O)N1CCN(C(=O)c2ccco2)CC1	16	-	-	-	-	-
COCCCNC(=O)c1nnn2c1nc(N)c1cc(Cl)ccc12	-	-	-	-	.	.
SMILES	Tn6 DDE FP	Tn7 DDE FP	ASAP1 GAP inh	ARFGAP1 inh	DDE Tn6 FP ctr	Tn6 DDE conf
CCOC(=O)C1CSCCS(=O)(=O)N1Cc1ccc(F)cc1F (centres undefined)	-	-	-	-	.	.
CCCCCCCCN1C(=O)[C@@H](CC(=O)NCc2ccc(OC)c(OC)c2)C[C@@]2(C(=O)OC)C1=C[C@H](C(C)(C)C)O[C@@H]2C	-	-	-	-	.	.
CC(C)C[C@@H]1COc2cc(F)ccc2S(=O)(=O)N1	-	-	-	-	.	.
COC(=O)c1cc(Br)c(=O)n(CCN2CCCC2)c1	17	-	-	-	-	-
Cc1cc(C)cc(NC(=S)N2CCN(S(C)(=O)=O)CC2)c1	16	-	-	-	-	-
Cc1ccc(Cl)cc1NC(=O)N(C)CCOC(=O)Nc1cccc(Cl)c1	-	-	-	-	.	.
CN(CCc1ccccc1)C1CCCN(C(=O)Cn2cccn2)C1 (centres undefined)	17	-	-	-	-	-
CCc1nc2ccc(C(=O)NCCOc3ccc(OC)cc3)cn2c1N(C)C(=O)C1CCCCC1	16	-	-	-	-	-
